From ChEMBL document CHEMBL4680221, “Discovery of pyrazole derivatives as cellular active inhibitors of histone lysine specific demethylase 5B (KDM5B/JARID1B)” (Eur J Med Chem, 2020)
The source made the active and inactive calls. The calls are words filed in the database; no cut-off is given here.

What was measured:
[1] = target: T1, Lysine-specific demethylase 5B (Homo sapiens, UniProt Q9UGL1); assay: Inhibition of recombinant human N-terminal FLAG-tagged KDM5B expressed in Sf9 insect cells at 10 uM using biotin-H3K4me as substrate by ALPHA relative to control
How it was run: (§1)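 ALPHA demethylase assay. Recombinant KDM5B (4 nM) was preincubated with compound, then biotin-H3K4me3 peptide (64 nM) was added. Buffer: 10 μM α-KG, 100 μM ascorbate, 50 μM (NH4)2Fe(SO4)2, 50 mM HEPES pH 7.5, 0.01% Tween 20, 0.1% BSA. Read-out used streptavidin donor and H3K4me1-2 antibody acceptor beads. Data were normalized to blank control and IC50 fitted.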

[2] = target: T1, Lysine-specific demethylase 5B; assay: Inhibition of recombinant human N-terminal FLAG-tagged KDM5B expressed in Sf9 insect cells using biotin-H3K4me as substrate by ALPHA; how it was run: as §1
[3] = target: T1, Lysine-specific demethylase 5B; assay: Inhibition of KDM5B in human MKN-45 cells assessed as increase in H3K4me2 accumulation at 20 uM measured after 5 days by Hoechst 33342 staining based immunofluorescence assay; format: cell-based; details: time 5.0 day
How it was run: (§2)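 MKN45 cells were seeded and left 24 h, then treated for 5 days. Cells were fixed in 4% paraformaldehyde, permeabilised with 0.1% Triton X-100 for 20 min and blocked with 5% BSA for 1 h. H3K4me2 or H3K4me3 primary antibody was applied at 4°C overnight, followed by Alexa Fluor 488 secondary and Hoechst 33342 (5 µg/mL) nuclear stain. Signal was quantified by high content imaging; three independent experiments.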

[4] = tested on: MKN-45; assay: Inhibition of KDM4 in human MKN-45 cells assessed as increase in H3K9me2 accumulation at 20 uM measured after 5 days by Western blot analysis; format: cell-based; details: time 5.0 day
How it was run: (§3)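 MKN45 cells were treated for 5 days and lysed in RIPA buffer. About 30 µg protein was run on 10% SDS-PAGE and transferred to 0.2 µm nitrocellulose, then blocked with 5% milk in PBS for 2 h. Blots were probed for histone methylation marks with histone 3 as loading control and detected by ECL.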

[5] = target: T1, Lysine-specific demethylase 5B; assay: Inhibition of KDM5B in human MKN-45 cells assessed as increase in H3K4me1 accumulation at 20 uM measured after 5 days by Western blot analysis; format: cell-based; details: time 5.0 day; how it was run: as §3
[6] = target: T1, Lysine-specific demethylase 5B; assay: Inhibition of KDM5B in human MKN-45 cells assessed as protein stabilization at 0.5 to 30 uM measured after 1 hr by cellular thermal shift assay; format: cell-based; details: dose 0.5-30 µM
How it was run: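 MKN45 cells (5×10^5) were treated with compound or DMSO for 1 h, washed in PBS and resuspended in PBS with protease inhibitors. Cells were heated at 46 °C for 3 min, then freeze-thawed three times in liquid nitrogen. KDM5B in the supernatant was measured by western blot with GAPDH control. Repeated three times.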

[7] = tested on: MKN-45; assay: Antiproliferative activity against human MKN-45 cells assessed as reduction in cell proliferation measured after 6 days by MTS assay relative to control; format: functional; design: scale not given: the % may be the effect or the level left; details: time 6 day
How it was run: (§4)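 MKN45 cells were seeded at 3×10^3 cells per well and treated for 4 or 6 days, as indicated. Proliferation was read by MTS assay and IC50 derived. Three independent experiments, mean ± SD.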

[8] = target: T1, Lysine-specific demethylase 5B; assay: Inhibition of KDM5B in human MKN-45 cells assessed as increase in H3K4me2 accumulation at 20 uM measured after 5 days by Western blot analysis; format: cell-based; details: time 5.0 day; how it was run: as §3
[9] = tested on: MKN-45; assay: Antimigratory activity in human MKN-45 cells at 20 uM measured after 24 hrs by transwell assay; format: functional, cell-based
[10] = tested on: MKN-45; assay: Inhibition of KDM4 in human MKN-45 cells assessed as increase in H3K9me3 accumulation at 20 uM measured after 5 days by Western blot analysis; format: cell-based; details: time 5.0 day; how it was run: as §3
[11] = target: T1, Lysine-specific demethylase 5B; assay: Inhibition of KDM5B in human MKN-45 cells assessed as increase in H3K4me3 accumulation at 20 uM measured after 5 days by Western blot analysis; format: cell-based; details: time 5.0 day; how it was run: as §3
[12] = tested on: MKN-45; assay: Antiproliferative activity against human MKN-45 cells assessed as reduction in cell proliferation measured after 4 days by MTS assay relative to control; format: functional; design: scale not given: the % may be the effect or the level left; details: time 4 day; how it was run: as §4
[13] = target: T1, Lysine-specific demethylase 5B; assay: Inhibition of KDM5B in human MKN-45 cells assessed as increase in H3K4me3 accumulation at 20 uM measured after 5 days by Hoechst 33342 staining based immunofluorescence assay; format: cell-based; details: time 5.0 day; how it was run: as §2
[14] = tested on: MKN-45; assay: Antimigratory activity in human MKN-45 cells at 20 uM measured up to 48 hrs by wound healing assay; format: functional, cell-based; details: time hrs <=48
How it was run: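 MKN45 cells were grown to confluence in 24 h, then scratched with a pipette tip and washed with PBS. Medium was changed to fresh medium with 2% FBS plus compound. The wound was photographed by microscope at 0, 6, 12, 24 and 48 h. Three independent experiments.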

[15] = tested on: MKN-45; assay: Inhibition of KDM6 in human MKN-45 cells assessed as increase in H3K27me2 accumulation at 20 uM measured after 5 days by Western blot analysis; format: cell-based; details: time 5.0 day; how it was run: as §3
[16] = tested on: MKN-45; assay: Antiproliferative activity against human MKN-45 cells assessed as reduction in cell proliferation measured after 4 days by MTS assay; format: functional, cell-based; details: MKN-45, 96 h; how it was run: as §4
[17] = Cytotoxicity against human GES1 cells assessed as reduction in cell proliferation at 100 uM by MTS assay relative to control; format: cell-based; details: read-out: Activity
How it was run: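 Normal human gastric epithelial GES-1 cells, seeded at 3×10^3 cells per well and exposed to 100 μM. Antiproliferation rate was read by MTS assay.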

[18] = tested on: MKN-45; assay: Antiproliferative activity against human MKN-45 cells assessed as reduction in cell proliferation measured after 6 days by MTS assay; format: functional, cell-based; details: MKN-45, 144 h; how it was run: as §4

T1 sequence (Q9UGL1 whole entry): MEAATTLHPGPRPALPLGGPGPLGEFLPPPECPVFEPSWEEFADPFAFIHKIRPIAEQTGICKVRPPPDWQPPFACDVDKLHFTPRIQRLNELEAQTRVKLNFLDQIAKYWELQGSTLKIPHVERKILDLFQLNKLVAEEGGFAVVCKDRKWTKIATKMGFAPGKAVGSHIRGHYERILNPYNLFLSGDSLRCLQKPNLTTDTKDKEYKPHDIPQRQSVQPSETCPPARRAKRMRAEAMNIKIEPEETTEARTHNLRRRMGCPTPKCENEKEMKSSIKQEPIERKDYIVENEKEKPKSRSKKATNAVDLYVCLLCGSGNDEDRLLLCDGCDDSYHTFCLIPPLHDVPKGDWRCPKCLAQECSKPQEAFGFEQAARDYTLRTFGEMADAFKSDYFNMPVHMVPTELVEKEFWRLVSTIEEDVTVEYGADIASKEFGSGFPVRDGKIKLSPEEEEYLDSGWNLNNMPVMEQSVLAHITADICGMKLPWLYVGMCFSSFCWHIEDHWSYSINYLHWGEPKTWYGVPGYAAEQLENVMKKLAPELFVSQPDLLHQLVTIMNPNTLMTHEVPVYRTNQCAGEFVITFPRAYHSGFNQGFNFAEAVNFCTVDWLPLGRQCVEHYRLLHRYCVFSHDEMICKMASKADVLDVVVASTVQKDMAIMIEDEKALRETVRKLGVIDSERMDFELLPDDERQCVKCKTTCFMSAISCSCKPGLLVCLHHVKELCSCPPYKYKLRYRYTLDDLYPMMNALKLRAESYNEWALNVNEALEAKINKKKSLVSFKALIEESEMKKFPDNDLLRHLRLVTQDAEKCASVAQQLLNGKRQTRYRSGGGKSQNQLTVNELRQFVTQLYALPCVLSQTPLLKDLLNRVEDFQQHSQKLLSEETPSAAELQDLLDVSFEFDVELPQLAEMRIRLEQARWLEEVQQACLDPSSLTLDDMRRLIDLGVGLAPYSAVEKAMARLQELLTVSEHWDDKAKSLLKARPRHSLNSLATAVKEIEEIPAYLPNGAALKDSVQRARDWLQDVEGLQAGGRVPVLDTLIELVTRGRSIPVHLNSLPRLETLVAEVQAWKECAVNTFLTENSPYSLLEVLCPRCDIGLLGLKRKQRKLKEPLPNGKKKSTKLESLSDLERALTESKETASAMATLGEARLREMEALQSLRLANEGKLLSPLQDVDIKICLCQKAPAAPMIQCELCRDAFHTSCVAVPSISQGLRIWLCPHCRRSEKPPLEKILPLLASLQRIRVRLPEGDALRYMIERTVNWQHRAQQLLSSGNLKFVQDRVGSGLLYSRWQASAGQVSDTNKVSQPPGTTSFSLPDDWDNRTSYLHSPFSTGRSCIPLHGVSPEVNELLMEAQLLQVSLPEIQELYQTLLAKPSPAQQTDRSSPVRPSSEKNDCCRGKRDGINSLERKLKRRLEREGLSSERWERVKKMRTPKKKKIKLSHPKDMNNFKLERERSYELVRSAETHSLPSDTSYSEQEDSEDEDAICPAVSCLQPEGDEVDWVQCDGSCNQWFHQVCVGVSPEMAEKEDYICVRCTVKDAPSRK

| Compound | inhibition [1] [%] | IC50 [2] [nM] | further results |
| --- | --- | --- | --- |
| COc1ccc(-n2cc(C(=O)N3CCN(CCN4CCCC4)CC3)c(-c3ccccc3)n2)cc1 | 17.2 | > 10000 |  |
| Cc1n[nH]cc1C(=O)NCCN1CCOCC1 | 21.5 | > 10000 |  |
| Cc1ccc(-n2nc(-c3ccccc3)nc2C(=O)NCC(C)(C)N2CCOCC2)cc1 | 28.9 | > 10000 |  |
| COc1ccc(-n2nc(-c3ccccc3)nc2C(=O)NCC(C)(C)N2CCOCC2)cc1 | 28 | > 10000 | inhibition [3]: inactive; inhibition [4]: inactive; inhibition [5]: inactive; inhibition [6]: inactive; Activity [7]: 13.24%; inhibition [8]: inactive; Activity [9]: inactive; inhibition [10]: inactive; inhibition [11]: inactive; Activity [12]: 10.32%; inhibition [13]: inactive; Activity [14]: inactive; inhibition [15]: inactive |
| CCc1ccc(-n2cc(C(=O)NCCN3CCOCC3)c(-c3ccccc3)n2)cc1 | 20 | > 10000 |  |
| CCc1ccc(-c2nn(-c3ccccc3)cc2C(=O)NCCN2CCOCC2)cc1 | 45.3 | 1350 |  |
| Cc1ccccc1-c1nn(-c2ccccc2)cc1C(=O)NCCN1CCOCC1 | 9.25 | > 10000 |  |
| Cc1cccc(-n2cc(C(=O)NCCN3CCOCC3)c(-c3ccccc3)n2)c1 | 20.9 | > 10000 |  |
| O=C(NCC1(N2CCOCC2)CCCCC1)c1cn(-c2ccccc2)nc1-c1ccccc1 | -1.95 | > 10000 |  |
| O=C(NCCN1CCOCC1)c1cncc(-c2ccccc2)c1 | 42.5 | > 10000 |  |
| O=C(NCCN1CCOCC1)c1cn(-c2ccc(Cl)cc2)nc1-c1ccccc1 | 8.69 | > 10000 |  |
| CC(C)c1ccc(-c2nn(-c3ccccc3)cc2C(=O)NCCN2CCOCC2)cc1 | -5.81 | > 10000 |  |
| CC(C)N(CCNC(=O)c1cn(-c2ccccc2)nc1-c1ccccc1)C(C)C | 67 | 2240 |  |
| Cc1cncc(C(=O)NCCN2CCOCC2)c1 | 33.6 | > 10000 |  |
| O=C(NCCN1CCOCC1)c1c[nH]nc1-c1ccccc1 | 75.7 | 5390 |  |
| CC(C)c1ccc(-n2cc(C(=O)NCCN3CCOCC3)c(-c3ccccc3)n2)cc1 | 14.8 | > 10000 |  |
| Cc1ccccc1-n1cc(C(=O)NCCN2CCOCC2)c(-c2ccccc2)n1 | -7.78 | > 10000 |  |

Compounds with a lower IC50 [2], results first:

| inhibition [1] [%] | IC50 [2] [nM] | Compound | further results |
| --- | --- | --- | --- |
| 66.8 | 851 | Cc1ccc(-n2cc(C(=O)NCCN3CCOCC3)c(-c3ccccc3)n2)cc1 |  |
| 76.5 | 851 | Cc1ccc(-c2nn(-c3ccc(C)cc3)cc2C(=O)N2CCN(CCN3CCCC3)CC2)cc1 |  |
| 72 | 572 | O=C(NCCN1CCOCC1)c1cn(-c2ccccc2)nc1-c1ccc(Cl)cc1 |  |
| 62 | 541 | CC(C)(CNC(=O)c1cn(-c2ccc(Cl)cc2)nc1-c1ccccc1)N1CCOCC1 |  |
| 84.6 | 348 | C#CCNC(=O)c1cn(-c2ccccc2)nc1-c1ccccc1 |  |
| 75.4 | 335 | O=C(NCCN1CCOCC1)c1cn(-c2ccccc2)nc1-c1cccs1 |  |
| 79.5 | 323 | Cc1ccc(NC(=O)c2cn(-c3ccc(C)cc3)nc2-c2ccccc2)cc1 |  |
| 76.4 | 310 | O=C(NCCN1CCOCC1)c1cn(-c2ccccc2)nc1-c1ccccc1 |  |
| 82.1 | 251 | COC(=O)CCNC(=O)c1cn(-c2ccc(C)cc2)nc1-c1ccccc1 |  |
| 82.3 | 238 | COc1ccc(-c2nn(-c3ccccc3)cc2C(=O)NCCN2CCOCC2)cc1 |  |
| 81.3 | 237 | O=C(NCCN1CCOCC1)c1cn(-c2ccccc2)nc1-c1ccncc1 |  |
| 86.6 | 232 | O=C(c1cn(-c2ccccc2)nc1-c1ccccc1)N1CCN(CCN2CCCC2)CC1 |  |
| 92.3 | 200 | CC(C)(CNC(=O)c1cn(-c2ccccc2)nc1-c1ccccc1)N1CCN(c2ccccc2)CC1 |  |
| 82.4 | 191 | Cc1ccc(-n2cc(C(=O)NCC(C)(C)N3CCOCC3)c(-c3ccccc3)n2)cc1 |  |
| 93 | 108 | COc1ccc(-n2cc(C(=O)NCCN3CCOCC3)c(-c3ccccc3)n2)cc1 |  |
| 92.3 | 93.2 | COc1ccccc1-n1cc(C(=O)NCC(C)(C)N2CCOCC2)c(-c2ccccc2)n1 |  |
| 94.2 | 73 | Cc1ccc(-n2cc(C(=O)N3CCN(CCN4CCCC4)CC3)c(-c3ccccc3)n2)cc1 |  |
|  | 10.5 | CC(C)c1c(-c2ccccc2)[nH]c2c(C#N)cnn2c1=O | IC50 [16]: 30300 nM; inhibition at 100 µM [17]: < 10%; Activity [9]: Active; IC50 [18]: 23800 nM; Activity [14]: Active |
